Reference: ChEMBL document CHEMBL1158603, “S-aryltriazole acyclonucleosides: synthesis and biological evaluation against hepatitis C virus” (Bioorg Med Chem Lett, 2010)
Active and inactive are the calls of the source. The rule behind the calls is not given here.

system: Hepatitis C virus; assay: Antiviral activity against HCV infected in human HuH5.2 cells assessed as inhibition of subgenomic RNA replication after 4 days by Steady-Glo luciferase assay; type: functional, organism-based; conditions: Hepacivirus hominis
In short: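 Huh-5-2 replicon cells seeded at 5000/well in complete DMEM with 250 µg/mL G418, grown 24 h at 37 °C (5% CO2). Medium then replaced by threefold serial dilutions of compound in complete DMEM without G418. After 4 days at 37 °C, medium removed and luciferase activity read by luminescence.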

Row | SMILES | Activity
1 | NC(=O)c1nc(Sc2ccc3ccccc3c2)n(COCCO)n1 | inactive
2 | Cc1ccccc1Sc1nc(C(N)=O)nn1COCCO | inactive
3 | COC(=O)c1nc(SCc2cccc(C(F)(F)F)c2)n(COCCOC(C)=O)n1 | inactive
4 | COC(=O)c1nc(Sc2ccc3ccccc3c2)n(COCCOC(C)=O)n1 | inactive
5 | NC(=O)c1nc(Sc2ccccc2)n(COCCO)n1 | inactive
6 | Cc1cccc(Sc2nc(C(N)=O)nn2COCCO)c1 | inactive
7 | NC(=O)c1nc(Sc2ccccc2F)n(COCCO)n1 | inactive
8 | COC(=O)c1nc(Sc2ccccc2C)n(COCCOC(C)=O)n1 | inactive
9 | COc1ccc(Sc2nc(C(N)=O)nn2COCCO)cc1 | inactive
10 | COC(=O)c1nc(Sc2cccc(F)c2)n(COCCOC(C)=O)n1 | inactive
11 | NC(=O)c1nc(Sc2ccc(C(F)(F)F)cc2)n(COCCO)n1 | inactive
12 | COC(=O)c1nc(Sc2cccc(C)c2)n(COCCOC(C)=O)n1 | inactive
13 | COc1ccccc1Sc1nc(C(N)=O)nn1COCCO | inactive
14 | NC(=O)c1nc(Sc2cccc(C(F)(F)F)c2)n(COCCO)n1 | inactive
15 | COC(=O)c1nc(Sc2ccc(Cl)cc2)n(COCCOC(C)=O)n1 | inactive
16 | COC(=O)c1nc(Sc2ccc(C)cc2)n(COCCOC(C)=O)n1 | inactive
17 | Cc1ccc(Sc2nc(C(N)=O)nn2COCCO)cc1 | inactive
18 | NC(=O)c1nc(Sc2cccc(F)c2)n(COCCO)n1 | inactive

Row | SMILES | Activity
19 | NC(=O)c1nc(Sc2ccc(Cl)cc2)n(COCCO)n1 | inactive
20 | COC(=O)c1nc(Sc2cccc(OC)c2)n(COCCOC(C)=O)n1 | inactive
21 | COc1cccc(Sc2nc(C(N)=O)nn2COCCO)c1 | inactive
22 | COC(=O)c1nc(Sc2ccccc2F)n(COCCOC(C)=O)n1 | inactive
23 | COC(=O)c1nc(Sc2ccc(OC)cc2)n(COCCOC(C)=O)n1 | inactive
24 | NC(=O)c1nc(Sc2ccc(F)cc2)n(COCCO)n1 | inactive
25 | COC(=O)c1nc(Sc2ccc(F)cc2)n(COCCOC(C)=O)n1 | inactive
26 | COC(=O)c1nc(Sc2cccc(C(F)(F)F)c2)n(COCCOC(C)=O)n1 | inactive
27 | NC(=O)c1nc(SCc2cccc(C(F)(F)F)c2)n(COCCO)n1 | inactive
28 | CCCSc1nc(C(=O)OC)nn1COCCOC(C)=O | inactive
29 | COC(=O)c1nc(Sc2ccccc2)n(COCCOC(C)=O)n1 | inactive
30 | NC(=O)c1nc(Sc2ccccc2C(F)(F)F)n(COCCO)n1 | inactive
31 | COC(=O)c1nc(Sc2ccc(C(C)(C)C)cc2)n(COCCOC(C)=O)n1 | inactive
32 | COC(=O)c1nc(Sc2ccccc2C(F)(F)F)n(COCCOC(C)=O)n1 | inactive
33 | COC(=O)c1nc(Sc2ccc(C(F)(F)F)cc2)n(COCCOC(C)=O)n1 | inactive
34 | CC(C)(C)c1ccc(Sc2nc(C(N)=O)nn2COCCO)cc1 | inactive
35 | COC(=O)c1nc(Sc2ccccc2OC)n(COCCOC(C)=O)n1 | inactive
